In ChEMBL document CHEMBL1944596, “7,8-dichloro-1-oxo-β-carbolines as a versatile scaffold for the development of potent and selective kinase inhibitors with unusual binding modes” (J Med Chem, 2012):

Assays:
[1] = target: AP2-associated protein kinase 1 (Homo sapiens) (UniProt Q2M2I8); assay: Binding affinity to AAK1 assessed as change in thermal denaturation at 10 uM by thermal stability shift assay
Outline: (§1)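 Each compound was screened across a kinase panel by thermal stability shift assay. The read-out was the shift in protein melting temperature (ΔTm, in °C) relative to the unliganded kinase. A ΔTm of 4.0 °C served as the hit cutoff.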

[2] = target: T1, Dual specificity tyrosine-phosphorylation-regulated kinase 2 (Homo sapiens) (UniProt Q92630); assay: Binding affinity to DYRK2 assessed as change in thermal denaturation at 10 uM by thermal stability shift assay; outline: as §1
T1 sequence (whole entry): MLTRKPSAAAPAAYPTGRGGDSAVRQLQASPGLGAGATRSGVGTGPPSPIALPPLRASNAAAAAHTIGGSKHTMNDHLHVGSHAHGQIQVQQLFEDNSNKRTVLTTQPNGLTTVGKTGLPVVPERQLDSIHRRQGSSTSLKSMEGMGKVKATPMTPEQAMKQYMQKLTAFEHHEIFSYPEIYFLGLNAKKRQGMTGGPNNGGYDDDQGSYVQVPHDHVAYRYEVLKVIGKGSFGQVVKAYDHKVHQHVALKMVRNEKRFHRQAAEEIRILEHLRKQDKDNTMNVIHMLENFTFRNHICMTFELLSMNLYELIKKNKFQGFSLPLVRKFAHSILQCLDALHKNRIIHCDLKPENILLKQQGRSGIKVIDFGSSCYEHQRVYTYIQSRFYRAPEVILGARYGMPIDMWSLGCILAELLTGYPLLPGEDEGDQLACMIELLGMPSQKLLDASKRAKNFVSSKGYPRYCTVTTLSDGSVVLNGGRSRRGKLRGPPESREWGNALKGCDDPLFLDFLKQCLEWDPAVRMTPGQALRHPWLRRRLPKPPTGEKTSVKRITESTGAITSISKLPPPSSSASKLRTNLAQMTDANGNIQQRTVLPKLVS

[3] = target: Protein kinase C gamma type (Homo sapiens) (UniProt P05129); assay: Binding affinity to PKCgamma assessed as change in thermal denaturation at 10 uM by thermal stability shift assay; outline: as §1
[4] = target: T2, Serine/threonine-protein kinase PLK4 (Homo sapiens) (UniProt O00444); assay: Binding affinity to PLK4 assessed as change in thermal denaturation at 10 uM by thermal stability shift assay; outline: as §1
T2 sequence (whole entry): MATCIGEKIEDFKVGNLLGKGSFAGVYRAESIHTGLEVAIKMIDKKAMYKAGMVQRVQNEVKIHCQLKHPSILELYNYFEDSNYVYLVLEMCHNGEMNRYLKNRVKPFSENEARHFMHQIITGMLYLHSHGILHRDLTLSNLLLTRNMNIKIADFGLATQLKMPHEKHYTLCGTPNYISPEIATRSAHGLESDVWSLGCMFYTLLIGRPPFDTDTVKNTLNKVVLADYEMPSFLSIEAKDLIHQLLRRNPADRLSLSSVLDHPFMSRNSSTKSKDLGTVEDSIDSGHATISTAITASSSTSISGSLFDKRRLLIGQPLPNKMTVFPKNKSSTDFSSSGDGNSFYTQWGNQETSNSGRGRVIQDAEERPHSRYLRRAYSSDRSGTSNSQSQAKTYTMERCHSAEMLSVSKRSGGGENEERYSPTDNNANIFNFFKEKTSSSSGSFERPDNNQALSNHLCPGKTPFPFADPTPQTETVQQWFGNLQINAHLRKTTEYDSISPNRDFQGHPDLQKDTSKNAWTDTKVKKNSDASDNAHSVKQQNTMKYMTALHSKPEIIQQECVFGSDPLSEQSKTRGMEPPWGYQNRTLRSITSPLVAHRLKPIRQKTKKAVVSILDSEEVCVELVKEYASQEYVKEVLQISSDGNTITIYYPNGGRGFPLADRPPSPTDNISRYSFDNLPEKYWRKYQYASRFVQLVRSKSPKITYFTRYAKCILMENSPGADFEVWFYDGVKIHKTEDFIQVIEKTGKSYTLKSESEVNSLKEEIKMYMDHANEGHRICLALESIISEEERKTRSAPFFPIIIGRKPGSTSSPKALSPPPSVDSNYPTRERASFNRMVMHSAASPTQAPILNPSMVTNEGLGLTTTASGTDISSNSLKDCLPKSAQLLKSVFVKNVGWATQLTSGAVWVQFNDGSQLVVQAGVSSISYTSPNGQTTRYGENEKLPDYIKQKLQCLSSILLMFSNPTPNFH

[5] = target: Tyrosine-protein kinase Fes/Fps (Homo sapiens) (UniProt P07332); assay: Binding affinity to FES assessed as change in thermal denaturation at 10 uM by thermal stability shift assay; outline: as §1
Sequence of Tyrosine-protein kinase Fes/Fps (Homo sapiens) (P07332 whole entry): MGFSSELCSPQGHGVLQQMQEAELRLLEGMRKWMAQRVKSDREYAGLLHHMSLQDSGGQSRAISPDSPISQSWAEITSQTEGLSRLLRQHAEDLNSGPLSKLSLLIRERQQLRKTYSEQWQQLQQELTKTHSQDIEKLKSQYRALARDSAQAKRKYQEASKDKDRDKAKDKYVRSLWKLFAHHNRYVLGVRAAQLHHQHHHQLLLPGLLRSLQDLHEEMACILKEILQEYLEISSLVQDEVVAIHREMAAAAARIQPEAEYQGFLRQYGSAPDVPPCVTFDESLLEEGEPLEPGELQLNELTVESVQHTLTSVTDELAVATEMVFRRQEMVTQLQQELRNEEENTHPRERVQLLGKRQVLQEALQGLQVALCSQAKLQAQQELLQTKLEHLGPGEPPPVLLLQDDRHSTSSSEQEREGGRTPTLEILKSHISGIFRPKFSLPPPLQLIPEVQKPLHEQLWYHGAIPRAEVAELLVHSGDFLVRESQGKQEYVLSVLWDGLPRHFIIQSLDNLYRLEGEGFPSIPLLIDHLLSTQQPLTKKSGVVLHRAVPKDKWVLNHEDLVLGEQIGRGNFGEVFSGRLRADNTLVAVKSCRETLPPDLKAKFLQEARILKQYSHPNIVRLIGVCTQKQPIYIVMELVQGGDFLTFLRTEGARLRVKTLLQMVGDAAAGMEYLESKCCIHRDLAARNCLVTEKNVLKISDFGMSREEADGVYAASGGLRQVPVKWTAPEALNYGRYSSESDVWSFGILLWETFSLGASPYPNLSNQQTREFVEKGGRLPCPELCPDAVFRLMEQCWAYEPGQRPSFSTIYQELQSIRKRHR

Sequence of AP2-associated protein kinase 1 (Homo sapiens) (Q2M2I8 whole entry, looked up): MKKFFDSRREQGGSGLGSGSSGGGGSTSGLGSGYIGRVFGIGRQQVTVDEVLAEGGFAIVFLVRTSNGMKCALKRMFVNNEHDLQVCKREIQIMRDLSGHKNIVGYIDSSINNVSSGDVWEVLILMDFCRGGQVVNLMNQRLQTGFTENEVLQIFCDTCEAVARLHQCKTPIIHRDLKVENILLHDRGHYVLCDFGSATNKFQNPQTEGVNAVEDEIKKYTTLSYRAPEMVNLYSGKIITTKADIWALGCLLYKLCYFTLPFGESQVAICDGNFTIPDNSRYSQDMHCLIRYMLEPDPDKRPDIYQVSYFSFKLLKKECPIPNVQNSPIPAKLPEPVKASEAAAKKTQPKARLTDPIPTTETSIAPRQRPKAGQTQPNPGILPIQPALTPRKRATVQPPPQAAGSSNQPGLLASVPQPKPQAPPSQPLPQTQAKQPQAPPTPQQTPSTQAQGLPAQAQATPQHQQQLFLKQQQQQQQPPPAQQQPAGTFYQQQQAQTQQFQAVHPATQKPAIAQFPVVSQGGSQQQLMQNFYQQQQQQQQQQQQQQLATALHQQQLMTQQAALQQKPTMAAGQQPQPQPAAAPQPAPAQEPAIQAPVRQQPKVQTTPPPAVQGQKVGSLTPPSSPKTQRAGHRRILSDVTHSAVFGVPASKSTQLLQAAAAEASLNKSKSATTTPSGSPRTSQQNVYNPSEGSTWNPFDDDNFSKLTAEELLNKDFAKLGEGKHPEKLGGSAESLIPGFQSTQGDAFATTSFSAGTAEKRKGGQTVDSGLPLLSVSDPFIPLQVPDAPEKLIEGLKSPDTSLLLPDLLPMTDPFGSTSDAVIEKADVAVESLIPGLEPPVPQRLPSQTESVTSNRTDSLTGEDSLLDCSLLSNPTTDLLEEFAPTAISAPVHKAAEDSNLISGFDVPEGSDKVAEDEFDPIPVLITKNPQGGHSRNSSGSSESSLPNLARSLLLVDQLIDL

Structure (SMILES)	ΔTm [1] [°C]	ΔTm [2] [°C]	ΔTm [3] [°C]	ΔTm [4] [°C]	ΔTm [5] [°C]
Cn1c2c(c3ccccc31)C(C#N)C(C)(C)NC2=O (stereo not given)	0.6	0.5	0.4	0.9	0
Cn1c2c(Cl)c(Cl)ccc2c2cc(N)[nH]c(=O)c21	2	2.4	0.2	2	0.4
Cn1c2c(Cl)c(Cl)ccc2c2cc[nH]c(=O)c21	4.6	4.1	1.2	1.7	0.1
N#CC1c2c([nH]c3c(Cl)c(Cl)ccc23)C(=O)NC12CCCCC2 (racemic)	2.4	1.4	1.3	1.3	-0.4
CC1(C)NC(=O)c2[nH]c3c(Cl)c(Cl)ccc3c2C1C#N (stereo not given)	1.1	1.3	0.7	1.7	-0.2
Cn1c2c(c3ccc(Cl)c(Cl)c31)C(C#N)C1(CCNCC1)NC2=O (racemic)	1.5	3.6	6.1	6.8	4
Cn1c2c(Cl)c(Cl)ccc2c2cn[nH]c(=O)c21	3.9	1.6	1.2	1.5	0.2

Results, then the compound that gave them:

ΔTm [1] [°C]	ΔTm [2] [°C]	ΔTm [3] [°C]	ΔTm [4] [°C]	ΔTm [5] [°C]	Structure (SMILES)
2.6	1	1	2.7	0	Cn1c2c(c3ccc(Cl)c(Cl)c31)C(C#N)C1(CCOCC1)NC2=O (stereo not given)
0.2	0.9	4.5	3.2	0.7	CCN1CCC2(CC1)NC(=O)c1c(c3ccc(Cl)c(Cl)c3n1C)C2C#N (racemic)
2.2	2	1.7	5.1	-0.3	Cn1c2c(c3ccc(Cl)c(Cl)c31)C(C#N)C(C)(C)NC2=O (stereo not given)
0.2	0.9	0	1	0.4	CC(=O)NCC1c2c(n(C)c3c(Cl)c(Cl)ccc23)C(=O)NC1(C)C (racemic)
1.5	0.7	0.5	2.5	0	Cn1c2c(c3ccc(Cl)c(Cl)c31)C(C#N)C1(CCCC1)NC2=O (stereo not given)
1.7	0.6	0.8	4.6	0	CCC1(CC)NC(=O)c2c(c3ccc(Cl)c(Cl)c3n2C)C1C#N (stereo not given)
0.9	1.3	3.9	3.3	0.5	CN1CCC2(CC1)NC(=O)c1c(c3ccc(Cl)c(Cl)c3n1C)C2C#N (racemic)
0.8	0.2	1.7	2.7	0.3	Cn1c2c(c3ccc(Cl)c(Cl)c31)C(CN)C(C)(C)NC2=O (racemic)
0.3	0.3	0.2	0.1	0.4	Cn1c2c(c3ccc(Cl)c(Cl)c31)C(C#N)C1(CCN(C(=O)OC(C)(C)C)CC1)NC2=O (racemic)
